According to ChEMBL document CHEMBL4190240, “Conventional and microwave-assisted synthesis of new 1H-benzimidazole-thiazolidinedione derivatives: A potential anticancer scaffold” (Eur J Med Chem, 2017):
Active and inactive are the calls of the source. The calls are words filed in the database; no cut-off is given here.

Assays:
[1] = tested on: HeLa; test: Cytotoxicity against human HeLa cells assessed as cell growth inhibition after 48 hrs by MTT assay; assay type: functional, cell-based
[2] = tested on: MDA-MB-231; test: Cytotoxicity against human MDA-MB-231 cells assessed as cell growth inhibition after 48 hrs by MTT assay; assay type: functional, cell-based; conditions: MDA-MB-231, 48 h
[3] = tested on: A549; test: Cytotoxicity against human A549 cells assessed as cell growth inhibition after 48 hrs by MTT assay; assay type: functional, cell-based; conditions: A549, 48 h
[4] = tested on: PC-3; test: Cytotoxicity against human PC3 cells assessed as cell growth inhibition after 48 hrs by MTT assay; assay type: functional, cell-based; conditions: PC-3, 48 h
[5] = tested on: HT-1080; test: Cytotoxicity against human HT1080 cells assessed as cell growth inhibition after 48 hrs by MTT assay; assay type: functional, cell-based; conditions: HT-1080, 48 h
[6] = tested on: HEK-293T; test: Cytotoxicity against HEK293T cells assessed as cell growth inhibition after 48 hrs by MTT assay; assay type: cell-based; conditions: Homo sapiens
[7] = tested on: A549; test: Induction of apoptosis in human A549 cells assessed as formation of shrinked nuclei at cytotoxic IC50 concentration after 24 hrs by Hoechst 33242-staining based fluorescent microscopy; assay type: functional, cell-based
Procedure, shortened: (§1)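 A549 cells (5×10^4/well) adhered 24 h on coverslips, exposed 24 h to IC50 concentration, fixed 10 min in 4% paraformaldehyde at 4 °C, stained with Hoechst 33242 (5 µg/mL) 30 min at room temperature. Nuclear morphology examined by fluorescence microscopy (ex 350/em 460 nm, 40x).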

[8] = tested on: A549; test: Induction of apoptosis in human A549 cells assessed as viable cells at cytotoxic IC50 concentration after 24 hrs by Annexin V-FITC/propidium iodide dual staining based flow cytometry (reference value: 84.8%); assay type: functional
[9] = Selectivity index, ratio of IC50 for HEK293T cells to IC50 for human HeLa cells; assay type: toxicity; conditions: HEK293T cells versus HeLa cells, read-out: Ratio IC50
[10] = tested on: A549; test: Induction of apoptosis in human A549 cells assessed as formation of fragmented nuclei at cytotoxic IC50 concentration after 24 hrs by Hoechst 33242-staining based fluorescent microscopy; assay type: functional, cell-based; procedure, shortened: as §1
[11] = tested on: A549; test: Antimigratory activity in human A549 cells assessed as reduction in wound healing at cytotoxic IC50 concentration after 24 to 48 hrs by phase contrast microscopy; assay type: functional, cell-based
Procedure, shortened: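 A549 cells (5×10^5/well) grown 24 h to confluent monolayer, scratched with sterile 200 µL pipette tip, washed twice with PBS. Medium with compound at its IC50 added; untreated wells as control. Wound closure photographed by phase contrast microscopy at 0, 24 and 48 h in three or more random fields.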

[12] = Selectivity index, ratio of IC50 for HEK293T cells to IC50 for human A549 cells; assay type: toxicity; conditions: HEK293T cells versus A549 cells, read-out: Ratio IC50
[13] = tested on: A549; test: Inhibition of filamentous actin polymerization in human A549 cells assessed as reduction in F-actin extension at the periphery at cytotoxic IC50 concentration after 24 hrs by rhodamine-phalloidin/Hoechst 33242 double staining based fluorescent microscopy; assay type: cell-based
Procedure, shortened: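 A549 cells (1×10^6/well) grown on coverslips 24 h, treated 24 h at IC50 concentration, PBS-washed, fixed in 4% paraformaldehyde. Stained with rhodamine-phalloidin for F-actin and Hoechst 33242 for nuclei, mounted in anti-fade, imaged by fluorescence microscopy at 20X; DMSO-treated cells as control.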

[14] = tested on: A549; test: Induction of apoptosis in human A549 cells assessed as early apoptotic cells at cytotoxic IC50 concentration after 24 hrs by Annexin V-FITC/propidium iodide dual staining based flow cyclometry (reference value: 9.8%); assay type: functional
[15] = tested on: A549; test: Induction of ROS production in human A549 cells at cytotoxic IC50 concentration after 24 hrs by DCFH-DA-dye based fluorescent microscopy; assay type: functional, cell-based
[16] = tested on: A549; test: Induction of apoptosis in human A549 cells assessed as loss of mitochondrial membrane potential at cytotoxic IC50 concentration after 24 hrs by rhodamine-123 dye based spectrofluorometery relative to control; assay type: functional
Procedure, shortened: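 A549 cells (5×10^5 cells/mL) adhered overnight, treated 24 h at IC50 concentration, trypsinised, washed and stained with rhodamine-123 (10 µg/mL) in PBS 30 min at room temperature. After two PBS washes, fluorescence measured by spectrofluorometer versus DMSO control; mean ± SD of three independent experiments.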

[17] = tested on: A549; test: Induction of apoptosis in human A549 cells assessed as late apoptotic cells at cytotoxic IC50 concentration after 24 hrs by Annexin V-FITC/propidium iodide dual staining based flow cytometry (reference value: 1.6%); assay type: functional
[18] = tested on: A549; test: Induction of apoptosis in human A549 cells assessed as necrotic cells at cytotoxic IC50 concentration after 24 hrs by Annexin V-FITC/propidium iodide dual staining based flow cytometry (reference value: 3.7%); assay type: functional
[19] = Selectivity index, ratio of IC50 for HEK293T cells to IC50 for human HT1080 cells; assay type: toxicity; conditions: HEK293T cells versus HT1080 cells, read-out: Ratio IC50
[20] = Selectivity index, ratio of IC50 for HEK293T cells to IC50 for human PC3 cells; assay type: toxicity; conditions: HEK293T cells versus PC3 cells, read-out: Ratio IC50
[21] = Selectivity index, ratio of IC50 for HEK293T cells to IC50 for human MDA-MB-231 cells; assay type: toxicity; conditions: HEK293T cells versus MDA-MB-231 cells, read-out: Ratio IC50

Compound | IC50 [1] | IC50 [2] | IC50 [3] | IC50 [4] | IC50 [5] | IC50 [6] | further results
COc1cc(CN2C(=O)S/C(=C\c3ccc4[nH]c(-c5cc(OC)c(OC)c(OC)c5)nc4c3)C2=O)cc(OC)c1OC | 2.24 µM | 0.27 µM | 0.53 µM | 10.2 µM | 0.98 µM | 16.6 µM | –
COc1cc(-c2nc3cc(/C=C4\SC(=O)N(Cc5ccccc5)C4=O)ccc3[nH]2)cc(OC)c1OC | 0.95 µM | 2.29 µM | 0.67 µM | 2.5 µM | 0.66 µM | 8.21 µM | –
COc1cc(-c2nc3cc(/C=C4\SC(=O)NC4=O)ccc3[nH]2)ccc1OCC(C)C | 5.22 µM | 7.78 µM | 5.11 µM | 2.98 µM | 4.45 µM | 14.1 µM | –
COc1cc(-c2nc3cc(/C=C4\SC(=O)N(CC(=O)N5CCOCC5)C4=O)ccc3[nH]2)cc(OC)c1OC | 16.3 µM | 14.9 µM | 2.93 µM | 5.94 µM | 1.68 µM | 18.8 µM | –
COc1cc(OC)c(-c2nc3cc(/C=C4\SC(=O)N(CC(=O)N5CCCCC5)C4=O)ccc3[nH]2)cc1OC | 6.89 µM | > 50 µM | 14.5 µM | > 50 µM | 8.76 µM | > 50 µM | –
COc1cc(-c2nc3cc(/C=C4\SC(=O)N(CC(=O)N5CCCCC5)C4=O)ccc3[nH]2)cc(OC)c1OC | 23.3 µM | 34.9 µM | 0.98 µM | 14.7 µM | 3.65 µM | 21.5 µM | –
COc1cc(OC)c(-c2nc3cc(/C=C4\SC(=O)N(CC(=O)N5CCOCC5)C4=O)ccc3[nH]2)cc1OC | 0.51 µM | 21.3 µM | 0.66 µM | 11.7 µM | 1.12 µM | 35.7 µM | –
COc1ccc(-c2nc3cc(/C=C4\SC(=O)N(Cc5cc(OC)c(OC)c(OC)c5)C4=O)ccc3[nH]2)cc1OC | 0.32 µM | 29.1 µM | 0.13 µM | > 50 µM | 0.27 µM | 6.76 µM | Activity [7]: Active; Activity [8]: 63.5%; selectivity ratio [9]: 21.1; Activity [10]: Active; Activity [11]: Active; selectivity ratio [12]: 52; inhibition [13]: Active; Activity [14]: 25.1%; Activity [15]: Active; Activity [16]: 31.6%; Activity [17]: 8.7%; Activity [18]: 2.7%; selectivity ratio [19]: 25.3
COc1cc(-c2nc3cc(/C=C4\SC(=O)N(Cc5cc(OC)c(OC)c(OC)c5)C4=O)ccc3[nH]2)ccc1OCC(C)C | 0.25 µM | 4.37 µM | 0.096 µM | 0.11 µM | 0.16 µM | 6.65 µM | Activity [7]: Active; Activity [8]: 66.1%; selectivity ratio [9]: 26.6; Activity [10]: Active; Activity [11]: Active; selectivity ratio [12]: 69.3; inhibition [13]: Active; Activity [14]: 21.9%; Activity [15]: Active; Activity [16]: 37.3%; selectivity ratio [20]: 60.5; Activity [17]: 8.3%; Activity [18]: 3.7%; selectivity ratio [19]: 41.6; selectivity ratio [21]: 1.5
COc1cc(OC)c(-c2nc3cc(/C=C4\SC(=O)NC4=O)ccc3[nH]2)cc1OC | 15.4 µM | 24.5 µM | 1.84 µM | 6.32 µM | 6.35 µM | 15.3 µM | –
COc1cc(OC)c(-c2nc3cc(/C=C4\SC(=O)N(Cc5cccc(C)c5)C4=O)ccc3[nH]2)cc1OC | 0.18 µM | 1.78 µM | 0.13 µM | 0.63 µM | 0.19 µM | 3.35 µM | selectivity ratio [9]: 18.6; selectivity ratio [12]: 25.8; selectivity ratio [20]: 5.3; selectivity ratio [19]: 17.6; selectivity ratio [21]: 1.9
COc1cc(-c2nc3cc(/C=C4\SC(=O)N(CC(=O)c5ccccc5)C4=O)ccc3[nH]2)cc(OC)c1OC | 26.3 µM | > 50 µM | 0.88 µM | > 50 µM | 0.57 µM | 13.6 µM | –
COc1cc(-c2nc3cc(/C=C4\SC(=O)N(Cc5cccc(C)c5)C4=O)ccc3[nH]2)cc(OC)c1OC | 1.44 µM | 3.26 µM | 0.93 µM | 4.37 µM | 4.58 µM | 18.9 µM | –
COc1ccc(-c2nc3cc(/C=C4\SC(=O)NC4=O)ccc3[nH]2)cc1OC | 7.83 µM | 13.6 µM | 0.57 µM | 8.72 µM | 2.43 µM | 21.7 µM | –
COc1ccc(-c2nc3cc(/C=C4\SC(=O)N(CC(=O)N5CCOCC5)C4=O)ccc3[nH]2)cc1OC | 7.51 µM | > 50 µM | 8.93 µM | > 50 µM | 3.32 µM | > 50 µM | –
COc1ccc(-c2nc3cc(/C=C4\SC(=O)N(CC(=O)c5ccccc5)C4=O)ccc3[nH]2)cc1OC | 7.48 µM | 2.04 µM | 0.74 µM | 0.43 µM | 0.59 µM | 27.8 µM | –
COc1cc(-c2nc3cc(/C=C4\SC(=O)N(CC(=O)N5CCCC5)C4=O)ccc3[nH]2)cc(OC)c1OC | 4.78 µM | 2.88 µM | 0.91 µM | 8.37 µM | 2.47 µM | 12.7 µM | –
COc1cc(-c2nc3cc(/C=C4\SC(=O)NC4=O)ccc3[nH]2)cc(OC)c1OC | 1.67 µM | 6.83 µM | 3.57 µM | 12 µM | 3.12 µM | 13.6 µM | –
